A short description of test [1]: Selectivity index, ratio of CC50 for human Ava5 cells to IC50 for HCV replication. In kind it is functional. The method, boiled down: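 CC50 from MTS viability in Ava5 cells, run in parallel with replicon treatment (0.5–150 µM, 3 days, versus 0.1% DMSO mock). EC50 is 50% reduction in HCV RNA by RT-qPCR. Index calculated as CC50/EC50.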
Test [2] concerns Hepatitis C virus. Kind of test: Antiviral activity against HCV infected in human Ava5 cells assessed as reduction in HCV RNA level after 3 days by qRT-PCR analysis. The conditions noted are these: for EC50: Ava5, 72 h. In kind it is functional, organism-based, Hepacivirus hominis. An outline of the steps:
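Ava5 cells (Huh7 harbouring HCV subgenomic replicon) exposed to compounds at 0.5–150 µM for 3 days. Total cellular RNA quantified by RT-qPCR with HCV-specific primers, normalised to GAPDH mRNA. EC50 is the concentration lowering HCV RNA by 50% versus 0.1% DMSO mock, from non-linear regression. Means of triplicate experiments.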
(In general: In qPCR the cycle at which signal appears reflects the starting amount.)

In test [3] the test system is Internal ribosome entry site (IRES). Kind of test: Inhibition of HCV IRES-mediated translation by secretory alkaline phosphatase reporter gene assay. Format: nucleic-acid assay. The conditions noted are these: Hepacivirus hominis.
Test [4] relates to Hepatitis C virus. The test is described as follows: Antiviral activity against HCV infected in human Ava5 cells assessed as inhibition of NS5B protein expression after 4 days by Western blot analysis. Format: functional, organism-based. The conditions noted are these: Hepacivirus hominis. An outline of the steps: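 Ava5 cells (Huh7 carrying HCV subgenomic replicon) incubated 4 days with compound at 2.5–15 µM; 0.1% DMSO as mock. Cell lysates analysed by western blot with anti-NS5B antibody, GAPDH as loading control.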
In general terms: Immunoblotting shows a protein as a band on a membrane.

The subject of a further test is Huh-7. Kind of test: Inhibition of HCV NS3/4A protease expressed in human Huh7 cells coexpressing EGFP at 15 uM after 3 days by secretory alkaline phosphatase reporter gene assay. In kind it is cell-based. The conditions noted are these: Hepacivirus hominis. The method, boiled down: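 Huh-7 cells transfected 6 h with 0.5 µg pEG(Δ4AB)SEAP-NS3/4A reporter plasmid, then treated with compound at 5, 10, 12.5 and 15 µM. Controls: 10 nM BILN 2061 (positive) and 0.1% DMSO (mock). SEAP activity in culture medium read after 3 days, expressed as % reduction versus mock. Triplicates, mean ± SD.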
A general note: In a reporter assay the amount or activity of a reporter protein is the signal.

For a further test, the system named is Hepacivirus hominis. The test is described as follows: Inhibition of HCV NS5B polymerase activity by luciferase reporter gene assay.
Test [5] relates to Hepatitis C virus. The test is described as follows: Antiviral activity against HCV infected in human Ava5 cells assessed as reduction in HCV RNA level at 15 uM after 3 days by qRT-PCR analysis relative to control. Format: functional, Hepacivirus hominis. On the set-up: scale not given: the % may be the effect or the level left. An outline of the steps:
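HCV replicon Ava5 cells treated 3 days at 2.5–15 µM. HCV RNA measured by RT-qPCR, normalised to GAPDH mRNA, relative to 0.1% DMSO mock. Triplicate experiments, mean ± SD.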

The source made the active and inactive calls. The rule behind the calls is not given here.

In general, EC50 refers to the concentration that produces a half-maximal response. As for `O=[N+]([O-])c1ccc(Nc2ccc3ccccc3n2)cc1`, in test [1], the “Ratio CC50/EC50” value worked out at 2.4. In addition, the EC50 in the test with Hepatitis C virus [2] came to 20 µM.

For the compound `O=[N+]([O-])c1cc(Nc2ccc3ccccc3n2)ccc1O`, in test [1], the “Ratio CC50/EC50” value was determined as 3.8. Besides, the half-maximal effective concentration (EC50) in the test on Hepatitis C virus [2] came to 21.7 µM.

Consider `COc1cc(Nc2ccc3ccccc3n2)cc(OC)c1`, for which the “Ratio CC50/EC50” value in test [1] is 1. Besides, in the test on Hepatitis C virus [2], the EC50 turned out to be 33 µM.

Turning to `Clc1cc(Br)ccc1Nc1ccc2ccccc2n1`, the “Ratio CC50/EC50” value in test [1] came to 1. The EC50 in the test with Hepatitis C virus [2] is 45 µM.

As for `Cc1ccc(Nc2ccc3ccccc3n2)cc1`, the “Ratio CC50/EC50” value in test [1] is 1. Moreover, the EC50 in the test on Hepatitis C virus [2] was found to be 43 µM.

For `Cc1ccc(Nc2ccc3ccccc3n2)c(C)c1`, the “Ratio CC50/EC50” value in test [1] was 1. For the same compound, in the test with Hepatitis C virus [2], the EC50 was found to be 35 µM.

In the case of `c1ccc(Nc2ccc3ccccc3n2)cc1`, the “Ratio CC50/EC50” value in test [1] is 1.96. Besides, in the test with Hepatitis C virus [2], the EC50 is 23 µM.

On to `Cc1cc(Cl)ccc1Nc1ccc2ccccc2n1`, for which the “Ratio CC50/EC50” value in test [1] came to 3.4. In the test on Hepatitis C virus [2], the EC50 is 12.5 µM.

With `Cc1cc(C)cc(Nc2ccc3ccccc3n2)c1`, the “Ratio CC50/EC50” value in test [1] is reported as 1. Further, the 50% effective concentration (EC50) with Hepatitis C virus [2] came out at 31 µM.

As to `Cc1cccc(C)c1Nc1ccc2ccccc2n1`, in test [1], the “Ratio CC50/EC50” value was determined as 1. Besides, the concentration giving a half-maximal response (EC50) in the test on Hepatitis C virus [2] came out at 40 µM.

For the compound `CCOC(=O)c1ccc(Nc2ccc3ccccc3n2)cc1`, the “Ratio CC50/EC50” value in test [1] is recorded as 2.9. In the test on Hepatitis C virus [2], the concentration for a half-maximal effect (EC50) was 50 µM.

Take `N#Cc1ccc(Nc2ccc3ccccc3n2)cc1`: the “Ratio CC50/EC50” value in test [1] is listed as 3.5. The EC50 in the test with Hepatitis C virus [2] is 14.3 µM.

The term inhibition denotes the change of the read-out against control, counted positive when it falls. As for `O=[N+]([O-])c1cccc(Nc2ccc3ccccc3n2)c1`, the inhibition entry (in test [3]; in the test with Hepacivirus hominis) was “inactive” each time. Besides, the “Ratio CC50/EC50” value in test [1] amounted to 10. In the test on Hepatitis C virus [2], the EC50 was 7 µM. Moreover, the Activity entry with Hepatitis C virus [2] (Hepacivirus hominis) is “Dose-dependent effect”; in the test on Hepatitis C virus [5], 80%. Further, the inhibition entry in the test with Hepatitis C virus [4] is “Dose-dependent effect”; in the test with Huh-7, 40%.

As for `Clc1ccc(Nc2ccc3ccccc3n2)cc1`, the “Ratio CC50/EC50” value in test [1] came out at 1.1. The EC50 in the test on Hepatitis C virus [2] amounted to 53 µM.

As for `COc1cc(Nc2ccc3ccccc3n2)cc(OC)c1OC`, in test [1], the “Ratio CC50/EC50” value stood at 3. In the test on Hepatitis C virus [2], the EC50 is 25 µM.

As to `Brc1ccccc1Nc1ccc2ccccc2n1`, the “Ratio CC50/EC50” value in test [1] is 1. The EC50 in the test on Hepatitis C virus [2] worked out at 60 µM.

As to `c1ccc(COc2cccc(Nc3ccc4ccccc4n3)c2)cc1`, the “Ratio CC50/EC50” value in test [1] is given as 3.1. Moreover, in the test on Hepatitis C virus [2], the EC50 came out at 15.1 µM.

For `COc1ccc(Nc2ccc3ccccc3n2)cc1`, the “Ratio CC50/EC50” value in test [1] was 1. The EC50 with Hepatitis C virus [2] was 43 µM.

Source of the values: ChEMBL document CHEMBL1938316, “Synthesis and anti-HCV activity evaluation of anilinoquinoline derivatives” (Bioorg Med Chem Lett, 2012).
